# Experimental data reported in PubChem BioAssay.
# Unmarked numbers belong to inactive results. Records with an inconclusive call do not appear. Activity calls are given as the source filed them.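 Rule for the calls, unless noted: active = viability increase at or above a cutoff of the median across tested compounds plus 3 SD (cut at about 8.5% in these data, passing the limit was not always enough); inconclusive = some gains above the cutoff, reason not given; inactive = the rest.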
# Assays:
# [1] = S. cerevisiae growth inhibition in permissive medium (OD615), pilot counter-assay for S. cerevisiae lifespan shortening project, permissive growth control (AID 705;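 active = growth inhibition above 25% in both replicates, a cutoff set 3 SD above the mean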); conditions: OD615, 24 h, at 10 µM, stronger effect = higher value
# Summary of the method: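 Test system: Saccharomyces cerevisiae strain carrying genetically modified DeaD replicative-lifespan system; buffer or medium: SC raffinose/galactose permissive medium; dosing: one dose 10 µM, DMSO 0.25% final; times: 24 h exposure, 30 °C; measured by: OD at 615 nm; read-out basis: growth inhibition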
# [2] = S. cerevisiae growth inhibition in restrictive medium, OD615, pilot screen, restrictive growth control, yeast lifespan reduction project (AID 706;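 active = growth inhibition above a set limit, 3 SD over mean compound inhibition, in both replicates, cut at about 43% in these data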;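 note: modified DeaD lifespan yeast strain shifted to restrictive glucose medium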); conditions: OD615, 48 h, at 10 µM, stronger effect = higher value
# Summary of the method: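 material = engineered S. cerevisiae DeaD strain | buffer or medium = glucose-based CSMM-D restrictive medium | dosing = one concentration, 10 µM final, 0.25% DMSO | schedule = 4 h pre-growth plus 48 h compound exposure, 30 °C | detection = OD615 absorbance reading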
# [3] = doxorubicin toxicity protection in MRP-1 cells – H69AR cells, CellTiter-Glo, duplicate, MRP-1 activator project, pilot screen (AID 807); conditions: H69AR viability with doxorubicin, CellTiter-Glo luminescence; at 10 µM; stronger effect = higher value;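 note: compound pretreatment 18-22 h then 72 h combined with doxorubicin; 0% = doxorubicin alone and 100% = vehicle without doxorubicin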
# [4] = viability of HCT116 without oncogenic beta-catenin – human colon tumor cells, pilot screen (AID 823;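 active = cell viability at or below a set limit in both duplicate runs, the limit being the all-compound median minus 4 SD, cut at about 23% in these data, passing the limit was not always enough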;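 note: 0% = wells killed by 20 µM Hyamine and 100% = untreated DMSO cell wells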); conditions: HCT116 beta-catenin knockout viability, CellTiter-Glo, 60 h; at 10 µM; stronger effect = lower value
# [5] = viability of PTEN-null HCT116 cells – cell-based, HCT116 clonal line, CellTiter-Glo, pilot screen (AID 824;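 active = viability at or below 27.92% in each of two runs, the all-compound median minus 4 SD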;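 note: 0% = 20 µM Hyamine control and 100% = vehicle cell control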); conditions: HCT116 PTEN-deleted viability, 60 h, at 10 µM, stronger effect = lower value
# [6] = RAM pathway blockade in budding yeast – dse1pr::URA3 reporter, 5-FOA selection, pilot screen (AID 869;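 active = inhibition over a set limit, the all-compound mean plus 3 SD, in both replicate runs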;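 note: 0% = DMSO wells with no growth and 100% = 10 µM 1-NA-PP1 with full growth; RAM network block rescues cells from 5-FOA so hits raise OD615 growth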); conditions: S. cerevisiae dse1pr::URA3 5-FOA growth, OD615, 2 d; at 10 µM; stronger effect = higher value; strain carries analog-sensitive mutant Cbk1 kinase
# [7] = RAM signaling pathway blockade in yeast – S. cerevisiae, Pdr1DBD-CYC8 efflux-inhibited sensitized strain, primary screen (AID 1298;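 active = RAM network inhibition above 8.4% in each of two replicates, 3 SD over the compound average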;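 note: 0% = DMSO untreated cells without growth and 100% = 10 µM 1-NA-PP1 full growth; higher means more yeast growth rescued from 5-FOA killing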); conditions: S. cerevisiae cbk1-as DSE1-URA3 strain, 5-FOA growth OD615, 2 d; at 50 µM; stronger effect = higher value
SMILES,growth inhibition [1],growth inhibition [2],viability increase [3],viability [4],viability [5],inhibition [6],RAM network inhibition [7]
Cc1cc(C)c(S(=O)(=O)N2CCN(CCO)CC2)c(C)c1,4.04%,10.5%,0.8%,108%,97.4%,1.64%,2.45%
C=CCOC(=O)C1=C(C)NC(=O)NC1c1ccc(OC(=O)c2ccco2)c(OC)c1 (configuration not stated),-6.37%,-18.3%,-0.16%,93.6%,96.4%,0.145%,2.71%
CCOC(=O)N1CCN(c2cc(C)nc3nc(C)nn23)CC1,-11.9%,-9.88%,-1.28%,105%,97.1%,3.44%,2.21%
O=C1c2ccccc2C(=O)C1c1ccncc1,4.93%,-1.51%,-1.88%,92.6%,91.3%,0.79%,-0.62%
O=C(c1cnn2c(C(F)(F)F)cc(-c3ccco3)nc12)N1CCCCCC1,-14.5%,-11.4%,-4.15%,91.3%,91.5%,0.705%,1.5%
NC(=O)C1(N2CCCCC2)CCN(C(=O)c2cccs2)CC1,-8.17%,-16.6%,0.57%,105%,92.3%,0.955%,1.19%
CCOC(=O)CNc1c(N2CCN(c3ccccn3)CC2)c(=O)c1=O,2.94%,13.8%,-1.12%,110%,102%,1.91%,-0.36%
COC(=O)CCc1n[nH]c(=O)[nH]c1=O,3.66%,9.25%,0.89%,106%,102%,0.54%,-0.87%
CCOC(=O)N1CCC(NC(=O)c2ccc(CS(=O)(=O)c3ccccc3C)o2)CC1,-9.38%,-19.7%,-0.86%,106%,98.5%,-0.185%,7.2%
CCCCn1c(=O)[nH]c2ccccc21,-4.76%,-21.1%,-1.44%,106%,104%,1.69%,2.05%
CCCc1cc(C(=O)NC2CCCC2)no1,-11.7%,-2.35%,0.7%,103%,98.1%,0.365%,3.3%
COC(=O)c1ccc(NC(=O)CNC(=O)C2CCCCC2)cc1,-0.115%,-0.73%,-0.57%,98.4%,88.1%,0.625%,1.94%
CC(=O)c1coc2ccc(OCCN3CCCCC3)cc12,-8.68%,-18.4%,-3.83%,85.2%,85.8%,0.64%,2.59%
CCCn1c(CN2CCN(C(=O)OCC)CC2)nc2c1c(=O)n(C)c(=O)n2C,-3.08%,1.72%,-2.59%,92.3%,86.5%,0.325%,2.5%
O=C(O)c1ccc(-n2nnnc2SCc2ccccc2F)cc1,-13.7%,6.63%,1.71%,105%,102%,2.46%,9.03%
CC1=C(C(=O)OCC(C)C)C(c2ccccc2Cl)NC(=O)N1C (configuration not stated),-4.34%,-8.57%,-3.3%,58.5%,67.8%,0.59%,1.74%
COc1ccccc1S(=O)Cc1ccc(C(=O)NCc2ccccc2Cl)o1 (configuration not stated),-7.49%,-16.8%,-1.27%,100%,89.7%,2.41%,4.64%
Nc1nc2c(c3c1c(=O)oc1ccccc13)CCCCC2,-4.79%,5.31%,-2.59%,94.9%,96.2%,2.28%,2.05%

SMILES,growth inhibition [1],growth inhibition [2],viability increase [3],viability [4],viability [5],inhibition [6],RAM network inhibition [7]
CCCN1CCN(C(=O)CCCn2c(C)c3cnn(-c4ccccc4)c(=O)c3c2C)CC1,-10.1%,-6.09%,-2.94%,102%,105%,-0.215%,3.77%
O=C(CN(Cc1ccccc1F)S(=O)(=O)c1ccc(Cl)cc1)NCCCO,-12.7%,-2.21%,-2.15%,102%,93.7%,0.495%,1.84%
O=C(O)COc1ccc(Br)cc1/C=N/O,5.41%,3.78%,-2.11%,92.7%,85.4%,0.975%,2.5%
O=C(Nc1ccccc1Cl)c1ccc(S(=O)(=O)N2CCOCC2)cc1,-11.5%,-7.41%,-0.1%,111%,99.4%,0.585%,2.05%
O=C1c2ccccc2C(O)N1CCN1CCOCC1 (configuration not stated),-0.105%,-6.41%,-1.24%,94.5%,101%,2.64%,1.95%
Cc1ccc(-c2nn(C)c(=O)c3ccccc23)cc1S(=O)(=O)N1CCCC1,-1.23%,-6.2%,-5.14%,49.8%,61%,0.01%,2.78%
COc1ccc(CC(NC(=O)c2ccccc2)C(=O)NCC(=O)O)cc1 (configuration not stated),-3.04%,-2.91%,-0.14%,95.2%,101%,1.44%,-0.37%
O=C(NCCOC(=O)c1ccc(S(=O)(=O)N2CCOCC2)cc1)c1cccnc1,-19.9%,-9.85%,-0.91%,89.8%,91.7%,2.44%,2.11%
Oc1cccc(/C=N/c2c(-c3ccco3)nc3ccccn23)c1,-9.82%,-4.22%,-3.47%,87.7%,93.7%,2%,5.22%
Cc1ccc(-c2nc(NC(=O)CSc3nnc(C)s3)ns2)cc1,-5.46%,2.65%,-0.8%,123%,102%,0.34%,2.66%
Cc1ccc(N(C(C)C(=O)O)S(=O)(=O)c2c(C)[nH]c(=O)[nH]c2=O)cc1 (configuration not stated),1.15%,11.8%,-0.92%,102%,94.5%,0.555%,-0.47%
COc1ccc2c(c1)c(CCN1C(=O)c3ccccc3C1=O)cn2C(=O)c1ccco1,-5.41%,0.45%,-4.3%,85.7%,85.9%,2.02%,4.8%
O=C(CCn1c(=O)oc2ccccc21)Nc1cccc(Cl)c1,-14.4%,-11%,0.42%,92.8%,96.4%,2.17%,2.21%
COc1ccc(CCNC(=O)CCn2c(=O)oc3ccccc32)cc1OC,-6.99%,-12.8%,-0.1%,105%,97.9%,1.47%,1.61%
c1csc(Cc2nc(-c3ccc(-n4cccc4)cc3)no2)c1,-6.69%,-14.7%,-0.35%,106%,93.8%,3.12%,1.65%
O=C1CCC(=O)N1c1cccc(-c2nc3ccccc3o2)c1,-7.93%,-2.65%,0.42%,106%,105%,-0.245%,4.59%
O=C(O)CCSc1nnc(-c2ccccc2)n1-c1ccccc1,4.3%,50.6% (active),0.8%,94.4%,98.3%,1.48%,0.72%
COCCn1c(SCC(=O)OCc2ccccc2)nc2c1c(=O)[nH]c(=O)n2C,4.3%,1.99%,1.83%,98.6%,105%,0.815%,5.05%
